# ChEMBL document CHEMBL1127811, “Inhibitors of cholesterol biosynthesis. 2. Hypocholesterolemic and antioxidant activities of benzopyran and tetrahydronaphthalene analogues of the tocotrienols” (J Med Chem, 1994)
# Values joined by “and” are separate entries in the source; they are usually repeats but may differ in a detail not shown here. Equal entries are not always repeated.
# Assays:
# Gallus gallus [1] = species: Gallus gallus; assay: (§1) Hypocholesterolemic activity in 6-week old male mormocholesterolemic chickens using experiment 4; format: functional
# Outline: (§2)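 Six-week-old male chickens fed corn-soybean control diet with test compound at 50 ppm. Birds fasted 36 h, then refed 48 h before sacrifice. Serum total, LDL and HDL cholesterol and triglycerides measured (mg/100 mL), HDL/total ratio computed. Means ± SD, n = 6–12 per group, also as % of control. Significance p < 0.01 within each study.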
# Gallus gallus [2] = species: Gallus gallus; assay: Ratio of HDL/total cholesterol value; format: functional; outline: as §2
# Gallus gallus [3] = species: Gallus gallus; assay: as §1; format: functional; remark: listed apart in the source
# Outline: (§3)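 Male chickens, 6 weeks old. Test compound mixed at 50 ppm into a corn-soybean control diet; controls get the diet alone. After the feeding period, birds are fasted 36 h and refed 48 h before sacrifice. Serum total, LDL and HDL cholesterol (mg/100 mL) and triglycerides measured; expressed as mean ± SD and percent of control, n = 6–12 per group.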
# HepG2 = assay: In vitro inhibition of cholesterol biosynthesis in Hep G2 cells; format: functional, Homo sapiens; set-up: concentration or dose not given beside the values
# Outline: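 HepG2 human hepatoma cells incubated 4 h with compound at 10 μM, DMSO vehicle controls. Mean % inhibition vs controls, SD ≤ ±10%, n ≥ 8.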
# [4] = Compound oxidation potential using cyclic voltametry; format: ADME
# [5] = molecular target: T1, 3-hydroxy-3-methylglutaryl-coenzyme A reductase (Homo sapiens) (UniProt P04035); assay: In vitro suppression of HMG-CoA reductase (HMGR) in Hep G2 cells; format: cell-based; set-up: concentration or dose not given beside the values; conditions: HepG2, concentration not given here
# T1 sequence (whole entry): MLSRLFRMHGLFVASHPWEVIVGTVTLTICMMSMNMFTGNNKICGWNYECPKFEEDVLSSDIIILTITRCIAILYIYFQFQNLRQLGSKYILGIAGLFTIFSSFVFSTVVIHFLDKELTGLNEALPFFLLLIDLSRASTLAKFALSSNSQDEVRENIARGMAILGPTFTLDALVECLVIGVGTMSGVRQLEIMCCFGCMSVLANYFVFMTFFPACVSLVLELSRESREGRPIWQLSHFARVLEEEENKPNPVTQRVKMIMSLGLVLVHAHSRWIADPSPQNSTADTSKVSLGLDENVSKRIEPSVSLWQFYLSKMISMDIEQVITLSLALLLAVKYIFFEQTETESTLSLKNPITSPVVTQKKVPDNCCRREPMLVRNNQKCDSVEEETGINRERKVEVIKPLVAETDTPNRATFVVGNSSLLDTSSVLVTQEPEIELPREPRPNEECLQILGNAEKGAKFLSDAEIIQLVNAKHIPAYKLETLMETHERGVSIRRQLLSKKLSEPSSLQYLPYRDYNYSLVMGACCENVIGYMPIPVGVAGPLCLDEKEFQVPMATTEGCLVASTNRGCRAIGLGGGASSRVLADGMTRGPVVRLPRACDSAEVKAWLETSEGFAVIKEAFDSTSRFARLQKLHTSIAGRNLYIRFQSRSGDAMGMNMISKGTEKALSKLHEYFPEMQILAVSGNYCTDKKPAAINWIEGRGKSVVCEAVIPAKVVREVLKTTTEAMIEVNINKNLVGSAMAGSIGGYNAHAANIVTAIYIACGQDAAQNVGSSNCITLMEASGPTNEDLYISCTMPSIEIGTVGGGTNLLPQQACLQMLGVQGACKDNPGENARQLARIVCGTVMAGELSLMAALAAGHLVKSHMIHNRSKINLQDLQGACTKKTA
# Outline: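 HepG2 cells treated 4 h with compound at 10 μM, DMSO vehicle controls. HMG-CoA reductase activity assayed in microsomal fraction isolated at end of incubation. Mean % suppression vs controls, SD ≤ ±10%, n ≥ 8.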
# [6] = LDL oxidation assay as spectrophotometric determination of TBARS; format: functional
# Outline: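 LDL (0.5 mg/mL protein stock) in saline/20 mM HEPES with drug in ethanol, oxidised by CuSO4 (4 × 10⁻⁴ M stock), 37 °C, 5 h, in duplicate. Stopped with EDTA; TCA/TBA added, boiled 30 min, A535 read. Malonaldehyde equivalents from tetramethoxypropane standard curve. IC50 = concentration inhibiting 50% TBARS vs ethanol controls.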
# Gallus gallus [7] = species: Gallus gallus; assay: (§4) Hypocholesterolemic activity in 6-week old male mormocholesterolemic chickens using experiment 3; format: functional; outline: as §3
# Gallus gallus [8] = species: Gallus gallus; assay: as §4; format: functional; outline: as §2; remark: listed apart in the source
smiles,measurement,setting,value
CC(=O)Oc1cc2c(c(C)c1C)OC(CC/C=C(\C)CC/C=C(\C)CCC=C(C)C)CC2 (configuration not stated),HDL cholesterol,Gallus gallus [1],87 mg 100ml-1
same,Total cholesterol,Gallus gallus [1],139 mg 100ml-1
same,Triglycerides,Gallus gallus [1],67 mg 100ml-1
same,Ratio,Gallus gallus [2],0.63
same,LDL cholesterol,Gallus gallus [3],44 mg 100ml-1
CC(C)=CCC/C(C)=C/CC/C(C)=C/CCC1(C)CCc2c(C)c(O)cc(C)c2O1 (configuration not stated),Inhibition,HepG2,43%
same,Potential,[4],1.05
same,inhibition,[5],21%
same,IC50,[6],7 µM
CC(C)=CCC/C(C)=C/CC/C(C)=C/CCC1(C)CCc2c(O)cccc2O1 (configuration not stated),Inhibition,HepG2,62%
same,Potential,[4],1.27
CC(C)=CCC/C(C)=C\CCC1(C)CCc2cc(O)ccc2O1 (configuration not stated),Inhibition,HepG2,55%
same,HDL cholesterol,Gallus gallus [1],94 mg 100ml-1
same,Total cholesterol,Gallus gallus [1],142 mg 100ml-1
same,Triglycerides,Gallus gallus [1],67 mg 100ml-1
same,inhibition,[5],39%
same,Ratio,Gallus gallus [2],0.66
same,LDL cholesterol,Gallus gallus [3],39 mg 100ml-1
same,IC50,[6],2 µM
CC(C)=CCC/C(C)=C/CC/C(C)=C/CC/C(C)=C/CCC1(C)CCc2cc(O)c(C)c(C)c2O1 (configuration not stated),Inhibition,HepG2,0%
CC(C)=CCC/C(C)=C/CC/C(C)=C/CCC1CCc2cc(O)c(C)c(C)c2O1 (configuration not stated),Inhibition,HepG2,62%
same,LDL cholesterol,Gallus gallus [7],85 mg 100ml-1
same,HDL cholesterol,Gallus gallus [1],97 mg 100ml-1
same,Total cholesterol,Gallus gallus [1],178 mg 100ml-1
same,Triglycerides,Gallus gallus [1],83 mg 100ml-1
same,inhibition,[5],67%
same,HDL cholesterol,Gallus gallus [8],102 mg 100ml-1
same,Total cholesterol,Gallus gallus [8],197 mg 100ml-1
same,Triglycerides,Gallus gallus [8],86 mg 100ml-1
same,Ratio,Gallus gallus [2],0.52 and 0.54
same,LDL cholesterol,Gallus gallus [3],76 mg 100ml-1
CC(C)=CCCC1(C)CCc2cc(O)ccc2O1 (configuration not stated),Inhibition,HepG2,35%
same,Potential,[4],1.2
same,HDL cholesterol,Gallus gallus [1],93 mg 100ml-1
same,Total cholesterol,Gallus gallus [1],131 mg 100ml-1
same,Triglycerides,Gallus gallus [1],73 mg 100ml-1
same,Ratio,Gallus gallus [2],0.71
same,LDL cholesterol,Gallus gallus [3],32 mg 100ml-1
same,IC50,[6],2 µM
CC(C)=CCC/C(C)=C/CC/C=C/CCC1(C)CCc2cc(O)c(C)c(C)c2O1 (configuration not stated),Inhibition,HepG2,68%
CC(C)=CCC/C(C)=C/CC/C(C)=C/CCc1cc(=O)c2cc(O)c(C)c(C)c2o1,Inhibition,HepG2,71%
CCCCCCCCCCCCCC1(C)CCc2cc(O)c(C)c(C)c2O1 (configuration not stated),Inhibition,HepG2,16%
CC(C)=CCC/C(C)=C/CCC1(C)CCc2c(O)cc(N3CCCC3)cc2O1 (configuration not stated),Inhibition,HepG2,54%
same,IC50,[6],4 µM
CC(C)=CCC/C(C)=C/CC/C(C)=C/CCC1(C)CCc2cc(O)c3ccccc3c2O1 (configuration not stated),Inhibition,HepG2,57%
same,LDL cholesterol,Gallus gallus [7],61 mg 100ml-1
same,Potential,[4],0.8
same,inhibition,[5],57%
same,HDL cholesterol,Gallus gallus [8],97 mg 100ml-1
same,Total cholesterol,Gallus gallus [8],160 mg 100ml-1
same,Triglycerides,Gallus gallus [8],81 mg 100ml-1
same,Ratio,Gallus gallus [2],0.61
CCCCC/C=C\C/C=C\C/C=C\CCCCC1(C)CCc2cc(O)c(C)c(C)c2O1 (configuration not stated),Inhibition,HepG2,22%
CC(C)=CCC/C(C)=C/CC/C=C\CCC1(C)CCc2cc(O)c(C)c(C)c2O1 (configuration not stated),Inhibition,HepG2,81%
same,inhibition,[5],45%
CC(C)=CCC/C(C)=C/CC/C(C)=C/CCC1(C)CCc2cc(F)ccc2O1 (configuration not stated),Inhibition,HepG2,35%
CCCCCCCC/C=C/CCCCCCCC1(C)CCc2cc(O)c(C)c(C)c2O1 (configuration not stated),Inhibition,HepG2,10%
CC(C)=CCC/C(C)=C/CC/C(C)=C/CCC1(C)C=Cc2cc(O)c(C)c(C)c2O1 (configuration not stated),Inhibition,HepG2,69%
same,Potential,[4],0.92
CC(C)=CCC/C(C)=C/CC/C(C)=C/CCC1(C)CCc2cc(O)c(C(C)(C)C)cc2O1 (configuration not stated),Inhibition,HepG2,38%
same,IC50,[6],10 µM
CCCCC/C=C/C/C=C/CCCCCCCC1(C)CCc2cc(O)c(C)c(C)c2O1 (configuration not stated),Inhibition,HepG2,17%
